Only some compounds are listed: those with a hit (about 3.5% of all), similar ones and a draw of the others.
RGS4 act: RGS4 potentiators or activators, primary screen, cell-based, HEK293 M3R inducible RGS4, calcium flux | AID 463111, 2010 | B-score at 10 µM | 310,000 tested, 0.92% active | carbachol calcium flux Fluo4; stronger effect = lower value;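 active = B-score of the integrated calcium signal more than 4 SD below the library mean, with starting fluorescence not abnormally high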;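 note: negative B-score means reduced calcium response which marks RGS4 activation or potentiation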
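Test system: HEK293 cells with stable M3R and inducible RGS4; also added: carbachol at ECmax as muscarinic agonist stimulus; schedule: dye loading 30 min 37 °C, buffer rest 30 min RT; technique: kinetic calcium fluorescence imaging with Fluo4-AM dye, 2 µM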
MrgX1 antag: antagonists of human MrgX1 receptor, primary screen, HEK293 cells, Fluo-4 calcium flux; Mas-related G-protein coupled receptor member X1 (Homo sapiens), Q96LB2; BAM8-22 antagonism; stronger effect = lower value; B-score at 10 µM; 310,000 tested, 1.3% active;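 active = calcium-response B-score plate-corrected more than 3 library SD below zero, starting fluorescence within 5 deviations, no agonist response on first addition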;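 note: peak minus trough fluorescence over baseline after final BAM8-22 challenge near maximal dose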
Target sequence (Q96LB2 whole entry, looked up): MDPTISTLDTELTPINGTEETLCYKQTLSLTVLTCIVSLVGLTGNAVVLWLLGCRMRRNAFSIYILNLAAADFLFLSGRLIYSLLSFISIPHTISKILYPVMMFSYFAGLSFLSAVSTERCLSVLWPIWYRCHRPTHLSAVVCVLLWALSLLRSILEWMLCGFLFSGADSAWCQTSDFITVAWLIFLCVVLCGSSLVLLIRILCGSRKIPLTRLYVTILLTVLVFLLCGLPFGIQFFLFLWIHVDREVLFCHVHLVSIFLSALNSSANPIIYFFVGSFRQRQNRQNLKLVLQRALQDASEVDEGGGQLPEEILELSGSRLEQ
MrgX1 PAM: positive allosteric modulators of MrgX1, primary screen, HEK293 cells, Fluo-4 calcium flux; 310,000 tested, 0.63% active; FDSS; stronger effect = higher value; B-score at 10 µM;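 active = plate-corrected calcium response at least 3 library SD above typical, normal starting fluorescence, not activating the receptor alone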;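 note: compound read alongside a low EC10 to EC30 dose of BAM8-22 agonist; peak minus trough fluorescence over baseline measured at the second addition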
MrgX1 agonist: agonists of human MrgX1 receptor, primary screen, HEK293 cells, Fluo-4 calcium flux. Mas-related G-protein coupled receptor member X1 (Homo sapiens), Q96LB2. Fluo-4 calcium fluorescence, agonist mode; stronger effect = higher value. B-score at 10 µM. 310,000 tested, 0.44% active. AID 588627, 2011;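 active = calcium response B-score plate-corrected fluorescence ratio at least 3 library SD, with starting fluorescence B-score inside 5 SD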
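Material: HEK293 cells stably expressing human MrgX1 receptor | Quantity: 15,000 cells per well | Times: Cells plated overnight, dye loaded 0.5 h 37 °C, 0.5 h room temperature | Measured by: Kinetic Fluo-4 NW fluorescence of intracellular calcium | Control set: Positive and negative controls per plate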
RGS4 inh: RGS4 inhibitors, primary screen, cell-based, HEK293 M3R inducible RGS4, calcium flux | Regulator of G-protein signaling 4 (Homo sapiens), P49798 | Fluo-4 calcium flux; stronger effect = higher value; triggered by carbachol at its EC20 | B-score at 10 µM | 310,000 tested, 0.45% active | AID 463165, 2010;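 active = B-score, a plate-corrected calcium signal, over three deviations above library mean, with baseline fluorescence within five deviations of library mean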;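 note: RGS4 expression induced by doxycycline in cells with stable M3 receptor; B-score is computed from the integrated fluorescence ratio over baseline after carbachol; higher B-score means a larger calcium signal and so more RGS4 inhibition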
* hit, by the source's call; i = inactive.

SMILES	RGS4 act	MrgX1 antag	MrgX1 PAM	MrgX1 agonist	RGS4 inh
COc1ccccc1C(=O)NC(=O)COC(=O)c1ccc(NC(=O)CC#N)cc1	i	i	i	i	i
Cc1c(CCC(=O)N[C@@H](CC(C)C)C(=O)O)c(=O)oc2cc3oc4c(c3cc12)CCCC4	i	i	14.5*	i	i
C=CCNc1nc(NCC)nc(N2CCOCC2)n1	i	i	i	i	i
COc1ccc(N2CC(C(=O)N/N=C/c3cccs3)CC2=O)cc1 (configuration not stated)	i	-6.06*	i	i	i
COC(=O)C1(Cc2cc(-c3cccnc3)no2)CCN(C(=O)OC(C)(C)C)CC1	i	i	i	i	i
C/C(=N\OCC(=O)N/N=C/c1ccccc1O)c1cccs1	i	i	i	i	i
O=C(Nc1cccc(Cl)c1N1CCCC1)c1ccc([N+](=O)[O-])o1	i	i	i	i	i
COc1cccc(CNC(=O)C2CCC(CNc3c(N4CCC(C)CC4)c(=O)c3=O)CC2)c1 (configuration not stated)	i	i	i	i	i
O=C(NCCN1CCOCC1)C1CCN(c2ncnc3c2sc2cccc(F)c23)CC1	i	i	i	i	i
O=C(Cn1nc(CNc2ccc(Cl)cc2)[n+]2c1CCCCC2)c1ccccc1	i	i	i	i	i
N#C/C(=C\c1ccccc1)C(=O)N(c1ccccn1)C1CCCCC1	i	i	i	32.6*	i
O=C(Nc1nccs1)c1ccc(N2C(=O)C3CCCCC3C2=O)cc1 (configuration not stated)	i	i	i	i	i
Cc1cc(C(C2C(=O)CC(C)(C)CC2=O)C2C(=O)CC(C)(C)CC2=O)cc(C)c1OC(F)F	i	i	i	62.9*	i
c1ccc(N2CC[N+]3(CCCC3)CC2)nc1	i	i	i	i	i
CCOC(=O)CSc1nc2ccccc2c(=O)n1CCCCCC(=O)NCc1ccco1	i	i	i	i	i
COc1ccc(CCNC(=O)c2ccc(CN3CCC(Cc4ccccc4)CC3)cc2)cc1OC	i	-5.22*	i	i	i
Cc1cc(S(=O)(=O)Nc2c(C)nc3nc[nH]n3c2=O)ccc1F	i	i	i	i	i
c1ccc(C2=NCCCN2)cc1	i	i	i	i	i
O=[n+]1cc(-c2ccc(Br)cc2)n([O-])c2c1CCC2	i	-4.58*	i	i	i
CCOC(=O)C(Cc1ccccc1)NC(=O)Cn1nnc(-c2ccc(SC)cc2)n1 (configuration not stated)	i	-6.9*	i	i	i
COC(=O)[C@@]1(Cc2ccccc2)[C@H]2c3cc(C(=O)N4CCCC4)n(CCSCCO)c3C[C@H]2CN1C(=O)c1ccccc1	i	-5.21*	i	i	i
COc1ccc2c(c1)c1nc3ccccc3nc1n2Cc1ccc(OC(C)C)c(OC)c1	i	-6.7*	i	i	i
Cc1cc(/C=C(\C#N)C(=O)N2CCCCC2)cc(C)c1O	i	i	i	i	i
CC1CC1C(=O)OCC(=O)NNC(=O)COc1ccc(Br)cc1 (configuration not stated)	i	-6.49*	i	i	i
COc1cc(/C=C2\SC(=S)N(NC(=O)c3ccccc3OC)C2=O)ccc1O	i	i	i	i	i
SMILES	RGS4 act	MrgX1 antag	MrgX1 PAM	MrgX1 agonist	RGS4 inh
Cc1cc(/C=C2\C(=N)N3N=C(C(C)C)SC3=NC2=O)c(C)n1Cc1ccccc1	i	i	15.9*	i	i
O=C(NC(=S)Nc1cccc([N+](=O)[O-])c1)C1CCCC1	i	i	i	i	i
O=C(NC(=S)NCCC1=CCCCC1)c1ccccc1Br	-7.29*	i	i	i	i
BrC(/C=C\c1ccccc1)=N/Nc1nc(N2CCOCC2)nc(N2CCOCC2)n1	i	-8.04*	i	i	i
Cc1cc(C)cc(OCC(=O)NCc2nc(-c3ccccc3)no2)c1	i	i	i	i	i
COc1ccccc1NS(=O)(=O)c1cc(NC(=O)Nc2cccc(C)c2)ccc1N1CCCCC1	i	i	i	i	i
